Measured values from ChEMBL document CHEMBL1152290, “Bis-pyranobenzoquinones as a new family of reversal agents of the multidrug resistance phenotype mediated by P-glycoprotein in mammalian cells and the protozoan parasite Leishmania” (J Med Chem, 2008).
Values belong to the compound of their own block, whether it stands above or below them. Activity calls are given as the source filed them. The rule behind the calls is not given here.

What was measured:
Leishmania tropica [1] = test: Growth inhibition of Leishmania tropica promastigotes expressing MDR1 at 10 uM after 72 hrs by MTT assay in presence of daunorubicin relative to control; format: functional; conditions: for inhibition of growth at 10 µM: MDR1, 72 h, read-out: GI
In short: (§1)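 L. tropica promastigotes in log phase were resuspended at 6×10^6 cells/mL in modified RPMI 1640 with 20% heat-inactivated FBS and exposed to compound for 72 h at 28 °C. Viability was read by MTT. The resistant line overexpresses a Pgp-like transporter and is maintained in 150 µM daunorubicin.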

[2] = biological target: T1, ATP-dependent translocase ABCB1 (Homo sapiens, UniProt P08183); test: Inhibition of human MDR1 overexpressed in mouse NIH/3T3 cells assessed as daunorubicin accumulation by flow cytometry; format: cell-based, NIH3T3
In short: (§2)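 MDR1 and wild-type NIH-3T3 cells were incubated 0.5 h at 37 °C in DMEM plus 10% HIFBS with 2 µM daunorubicin and varying compound concentrations. Cells were washed, trypsinized, taken up in cold PBS, gated to exclude debris, and FL2 fluorescence was measured. Signals were converted to % Pgp inhibition normalized to wild type and fitted to y = Bmax·x/(Ki + x). Three experiments in triplicate.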

[3] = biological target: T2, Broad substrate specificity ATP-binding cassette transporter ABCG2 (Homo sapiens, UniProt Q9UNQ0); test: Inhibition of BCRP expressed in HEK293 cells assessed as mitoxantrone accumulation at 10 uM by spectrofluorimetry; format: cell-based; conditions: hek293, 10 µM
T2 sequence (Q9UNQ0 whole entry): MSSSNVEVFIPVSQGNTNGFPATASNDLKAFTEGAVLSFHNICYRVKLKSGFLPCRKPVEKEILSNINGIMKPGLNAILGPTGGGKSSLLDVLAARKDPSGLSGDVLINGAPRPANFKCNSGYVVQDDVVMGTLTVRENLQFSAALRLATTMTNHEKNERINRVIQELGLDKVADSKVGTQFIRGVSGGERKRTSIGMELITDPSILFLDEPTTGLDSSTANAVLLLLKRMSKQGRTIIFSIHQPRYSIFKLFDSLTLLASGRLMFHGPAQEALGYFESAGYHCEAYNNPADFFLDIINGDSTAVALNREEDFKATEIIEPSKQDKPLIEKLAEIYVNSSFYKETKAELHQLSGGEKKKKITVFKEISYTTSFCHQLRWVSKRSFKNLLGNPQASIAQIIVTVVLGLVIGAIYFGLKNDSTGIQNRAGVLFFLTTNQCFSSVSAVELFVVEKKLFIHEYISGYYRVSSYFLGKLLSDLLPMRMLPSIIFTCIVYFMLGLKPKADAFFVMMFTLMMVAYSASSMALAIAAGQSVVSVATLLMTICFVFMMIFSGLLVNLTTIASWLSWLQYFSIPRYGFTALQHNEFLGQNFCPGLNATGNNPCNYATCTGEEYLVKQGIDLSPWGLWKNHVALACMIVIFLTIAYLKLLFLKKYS
In short: (§3)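 Transfected cell monolayers were incubated 2 h at 37 °C with or without 10 µM compound in DMEM plus 10% HIFBS. Substrates were 5 µM mitoxantrone for HEK293-BCRP (R482) or 2 µM calcein-AM for 2008-MRP1. Cells were washed twice, lysed overnight at 4 °C in the dark in 20 mM Tris-HCl pH 7.4 with 0.2% SDS, and lysate fluorescence was read on a microplate spectrofluorometer.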

[4] = Intrinsic cytotoxicity against wild type mouse NIH/3T3 cells at 10 uM after 72 hrs by MTT assay; format: cell-based, NIH3T3; conditions: wild type NIH/3T3 cells, read-out: INH
In short: (§4)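 Wild-type or MDR1 NIH-3T3 cells were plated at 3.5×10^3 per well and allowed to attach for 24 h at 37 °C under 5% CO2. Compound was then added at 10 µM and intrinsic cytotoxicity was measured by MTT colorimetric assay. Mean ±SD of three independent experiments performed in triplicate.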

NIH3T3 [5] = test: Intrinsic cytotoxicity against mouse NIH/3T3 cells overexpressing MDR1 at 10 uM after 72 hrs by MTT assay; format: functional; conditions: NIH3T3, 72 h; in short: as §4
[6] = biological target: T1, ATP-dependent translocase ABCB1; test: Inhibition of human MDR1 overexpressed in mouse NIH/3T3 cells assessed as daunorubicin accumulation at 10 uM by spectrofluorimetry; format: cell-based; conditions: nih3t3, 10 µM
In short: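 NIH-3T3 cells transfected with human MDR1-G185 were incubated 2 h at 37 °C with 10 µM daunorubicin, with or without 10 µM compound, in DMEM plus 10% HIFBS. Cells were washed twice, lysed in SDS/Tris buffer pH 7.4 overnight at 4 °C, and read by plate fluorometry. Uptake is expressed relative to wild-type NIH-3T3 accumulation (100%). Three independent experiments, ±SD.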

[7] = biological target: Multidrug resistance-associated protein 1 (Homo sapiens, UniProt P33527); test: Inhibition of MRP1 expressed in human 2008 cells assessed as calcein-AM accumulation at 10 uM by spectrofluorimetry; format: cell-based; conditions: human, 2008, 10 µM; in short: as §3
[8] = biological target: T1, ATP-dependent translocase ABCB1; test: Inhibition of human MDR1 overexpressed in mouse NIH/3T3 cells assessed as daunorubicin accumulation by flow cytometry relative to control; format: cell-based; conditions: nih3t3; in short: as §2
Leishmania tropica [9] = test: Growth inhibition of wild type Leishmania tropica promastigotes at 10 uM after 72 hrs by MTT assay relative to control; format: functional; conditions: read-out: GI; in short: as §1
[10] = Intrinsic cytotoxicity against wild type mouse NIH/3T3 cells at 3 uM after 72 hrs by MTT assay; conditions: wild type NIH/3T3 cells
NIH3T3 [11] = test: Intrinsic cytotoxicity against mouse NIH/3T3 cells overexpressing MDR1 at 3 uM after 72 hrs by MTT assay; format: functional; conditions: NIH3T3, 72 h
[12] = Intrinsic cytotoxicity against wild type mouse NIH/3T3 cells after 72 hrs by MTT assay; format: cell-based; conditions: NIH3T3, 72 h
NIH3T3 [13] = test: Intrinsic cytotoxicity against mouse NIH/3T3 cells overexpressing MDR1 after 72 hrs by MTT assay; format: functional, cell-based; conditions: NIH3T3, 72 h
NIH3T3 [14] = test: Resistance index, ratio of IC50 for mouse NIH/3T3 cells expressing MDR1 to IC50 for wild type mouse NIH/3T3 cells
In short: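 Cells were plated at 3.5×10^3 per well and attached for 24 h. MDR1 and wild-type NIH-3T3 cells were exposed for 72 h at 37 °C to increasing daunorubicin, with or without 10, 3 or 1 µM modulator. Growth was read by MTT, and IC50 came from four-parameter logistic fits. RI is the IC50 in MDR1 cells divided by the IC50 in wild-type cells. Three independent experiments.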

Chain of Multidrug resistance-associated protein 1 (P33527 whole entry): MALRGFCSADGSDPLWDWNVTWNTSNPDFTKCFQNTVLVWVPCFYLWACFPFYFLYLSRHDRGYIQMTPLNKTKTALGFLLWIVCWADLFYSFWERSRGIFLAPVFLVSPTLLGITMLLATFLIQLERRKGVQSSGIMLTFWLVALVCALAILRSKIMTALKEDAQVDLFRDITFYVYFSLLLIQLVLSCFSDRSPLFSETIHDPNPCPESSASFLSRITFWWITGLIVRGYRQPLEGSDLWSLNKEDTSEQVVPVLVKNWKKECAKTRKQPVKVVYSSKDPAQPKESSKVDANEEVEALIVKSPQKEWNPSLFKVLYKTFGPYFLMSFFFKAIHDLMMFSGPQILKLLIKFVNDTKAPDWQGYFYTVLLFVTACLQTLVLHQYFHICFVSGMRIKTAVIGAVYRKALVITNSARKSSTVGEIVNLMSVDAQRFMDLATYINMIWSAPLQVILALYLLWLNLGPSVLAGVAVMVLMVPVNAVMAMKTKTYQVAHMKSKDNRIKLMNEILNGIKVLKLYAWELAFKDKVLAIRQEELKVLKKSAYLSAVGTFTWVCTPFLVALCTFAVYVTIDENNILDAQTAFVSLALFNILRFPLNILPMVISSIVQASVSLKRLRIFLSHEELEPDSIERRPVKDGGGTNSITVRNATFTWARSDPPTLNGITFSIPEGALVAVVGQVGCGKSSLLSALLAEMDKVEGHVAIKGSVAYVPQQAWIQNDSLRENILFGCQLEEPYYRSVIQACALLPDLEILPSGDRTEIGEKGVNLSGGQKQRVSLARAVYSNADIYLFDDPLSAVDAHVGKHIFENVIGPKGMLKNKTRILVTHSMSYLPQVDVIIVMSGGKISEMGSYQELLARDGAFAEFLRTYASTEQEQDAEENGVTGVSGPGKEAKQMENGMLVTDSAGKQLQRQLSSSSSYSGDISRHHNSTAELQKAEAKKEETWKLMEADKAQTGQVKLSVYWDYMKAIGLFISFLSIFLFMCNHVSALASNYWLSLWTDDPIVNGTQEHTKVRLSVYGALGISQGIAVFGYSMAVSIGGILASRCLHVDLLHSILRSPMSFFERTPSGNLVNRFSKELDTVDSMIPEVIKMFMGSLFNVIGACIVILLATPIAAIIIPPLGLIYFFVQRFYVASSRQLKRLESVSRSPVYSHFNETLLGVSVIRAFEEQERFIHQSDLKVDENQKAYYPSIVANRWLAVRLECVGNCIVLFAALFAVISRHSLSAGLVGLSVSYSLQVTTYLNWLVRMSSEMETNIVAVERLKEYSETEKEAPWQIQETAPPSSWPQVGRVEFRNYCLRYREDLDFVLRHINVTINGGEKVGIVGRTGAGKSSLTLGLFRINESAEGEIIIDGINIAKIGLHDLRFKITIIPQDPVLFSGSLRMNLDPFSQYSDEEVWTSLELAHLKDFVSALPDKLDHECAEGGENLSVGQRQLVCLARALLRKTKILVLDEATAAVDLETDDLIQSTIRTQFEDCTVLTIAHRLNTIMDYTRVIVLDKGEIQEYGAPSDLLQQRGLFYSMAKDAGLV
T1 sequence (P08183 whole entry): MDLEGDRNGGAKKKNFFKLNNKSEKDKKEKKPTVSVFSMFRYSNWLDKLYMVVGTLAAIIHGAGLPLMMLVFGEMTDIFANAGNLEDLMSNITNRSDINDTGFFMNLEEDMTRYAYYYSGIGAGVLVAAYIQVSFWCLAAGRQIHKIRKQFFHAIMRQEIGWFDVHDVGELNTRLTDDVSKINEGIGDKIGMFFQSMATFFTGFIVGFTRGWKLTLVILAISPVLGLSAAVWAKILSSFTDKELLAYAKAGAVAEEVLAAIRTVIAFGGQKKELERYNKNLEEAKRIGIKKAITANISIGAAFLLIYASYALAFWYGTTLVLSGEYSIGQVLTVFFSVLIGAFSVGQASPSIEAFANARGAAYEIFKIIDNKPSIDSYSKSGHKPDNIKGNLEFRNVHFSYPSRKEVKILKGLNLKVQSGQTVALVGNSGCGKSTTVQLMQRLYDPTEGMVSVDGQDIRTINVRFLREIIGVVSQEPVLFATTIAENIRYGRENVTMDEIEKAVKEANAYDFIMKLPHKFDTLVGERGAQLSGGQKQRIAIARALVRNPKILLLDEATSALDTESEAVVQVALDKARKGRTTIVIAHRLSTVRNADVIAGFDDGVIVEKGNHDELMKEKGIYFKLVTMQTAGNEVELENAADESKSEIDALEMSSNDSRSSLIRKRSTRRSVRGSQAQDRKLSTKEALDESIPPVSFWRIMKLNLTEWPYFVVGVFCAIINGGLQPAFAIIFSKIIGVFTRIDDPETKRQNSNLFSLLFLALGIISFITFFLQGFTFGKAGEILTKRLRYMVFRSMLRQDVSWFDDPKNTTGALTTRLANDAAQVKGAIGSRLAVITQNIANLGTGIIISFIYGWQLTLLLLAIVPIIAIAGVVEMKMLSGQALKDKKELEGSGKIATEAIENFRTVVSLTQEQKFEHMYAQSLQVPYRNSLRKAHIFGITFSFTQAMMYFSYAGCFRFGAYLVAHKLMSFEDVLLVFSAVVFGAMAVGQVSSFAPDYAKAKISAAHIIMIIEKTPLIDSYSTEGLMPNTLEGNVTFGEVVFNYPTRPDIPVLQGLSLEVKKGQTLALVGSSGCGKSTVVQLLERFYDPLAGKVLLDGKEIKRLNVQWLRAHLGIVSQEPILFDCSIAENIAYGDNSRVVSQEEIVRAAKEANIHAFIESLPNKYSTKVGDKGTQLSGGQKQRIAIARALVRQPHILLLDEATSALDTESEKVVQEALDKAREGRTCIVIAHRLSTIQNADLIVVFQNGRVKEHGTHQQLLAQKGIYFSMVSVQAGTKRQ

SMILES: CC1(C)OC2=C(C(=O)C3=C(C2=O)[C@H]2c4cc(Br)ccc4OC[C@H]2C(C)(C)O3)[C@H]2c3cc(Br)ccc3OC[C@H]21
Activity (Leishmania tropica [1]): inactive

SMILES: CC1(C)OC2=C(C(=O)C(=O)C3=C2OC(C)(C)[C@H]2COc4c(Br)cc(Br)cc4[C@@H]32)[C@H]2c3cc(Br)cc(Br)c3OC[C@H]21
Activity (Leishmania tropica [1]): inactive

Ki [2]: 770 nM
Activity [6]: Active
Activity [7]: Not Active
inhibition (INH) [8]: 72%
SMILES: C[C@@H]1CC[C@@H]2[C@@H](C1)C1=C(OC2(C)C)C(=O)C2=C(OC(C)(C)[C@@H]3CC[C@@H](C)C[C@@H]23)C1=O
Activity [3]: Not Active
cytotoxicity at 72 h, 10 µM [4]: 0%
inhibition at 10 µM (NIH3T3 [5]): 18.1%

SMILES: CC1(C)OC2=C(C(=O)C(=O)C3=C2OC(C)(C)[C@H]2COc4ccc5ccccc5c4[C@@H]32)[C@@H]2c3c(ccc4ccccc34)OC[C@@H]21
inhibition of growth at 10 µM (Leishmania tropica [1]): 100%

SMILES: CC1(C)OC2=C(C(=O)C(=O)C3=C2OC(C)(C)[C@H]2COc4ccc(Br)cc4[C@@H]32)[C@@H]2c3cc(Br)ccc3OC[C@@H]21
inhibition of growth at 10 µM (Leishmania tropica [9]): 75%
inhibition of growth at 10 µM (Leishmania tropica [1]): > 75%

SMILES: O[C@@H](COc1cccc2ncccc12)CN1CCN([C@@H]2c3ccccc3[C@@H]3[C@H](c4ccccc42)C3(F)F)CC1 [ZOSUQUIDAR]
cytotoxicity at 72 h, 3 µM [10]: 2.4%
cytotoxicity at 72 h, 10 µM [4]: 2.4%
inhibition at 3 µM (NIH3T3 [11]): 3.1%
inhibition at 10 µM (NIH3T3 [5]): 3.1%

SMILES: C[C@@H]1CC[C@H]2[C@H](C1)C1=C(OC2(C)C)C2=C(C(=O)C1=O)[C@H]1C[C@@H](C)CC[C@@H]1C(C)(C)O2
inhibition of growth at 10 µM (Leishmania tropica [1]): > 75%

SMILES: COc1cccc2c1C(=O)c1c(O)c3c(c(O)c1C2=O)C[C@@](O)(C(C)=O)C[C@@H]3O[C@H]1C[C@H](N)[C@H](O)[C@H](C)O1 [DAUNORUBICIN]
IC50 [12]: 44 nM
IC50 (NIH3T3 [13]): 1010 nM
Ratio IC50 (NIH3T3 [14]): 23

SMILES: COc1ccc(CCN(C)CCCC(C#N)(c2ccc(OC)c(OC)c2)C(C)C)cc1OC (stereo not drawn)
inhibition at 10 µM (NIH3T3 [5]): 11.2%

Ki [2]: 1040 nM
Activity [6]: Active
Activity [7]: Not Active
inhibition (INH) [8]: 112.5%
SMILES: COc1ccc2c(c1)OC[C@H]1[C@@H]2C2=C(OC1(C)C)C1=C(C(=O)C2=O)[C@@H]2c3ccc(OC)cc3OC[C@@H]2C(C)(C)O1
Activity [3]: Not Active
cytotoxicity at 72 h, 10 µM [4]: 24.7%
inhibition at 10 µM (NIH3T3 [5]): 10.8%
inhibition of growth at 10 µM (Leishmania tropica [1]): > 75%

SMILES: CC1(C)OC2=C(C(=O)C(=O)C3=C2OC(C)(C)[C@H]2COc4c(Br)cc(Br)cc4[C@@H]32)[C@@H]2c3cc(Br)cc(Br)c3OC[C@@H]21
Activity (Leishmania tropica [1]): inactive

Ki [2]: 420 nM
Activity [6]: Active
Activity [7]: Not Active
inhibition (INH) [8]: 105.8%
SMILES: COc1ccc2c(c1)OC[C@H]1[C@@H]2C2=C(OC1(C)C)C1=C(C(=O)C2=O)[C@H]2c3ccc(OC)cc3OC[C@H]2C(C)(C)O1
Activity [3]: Not Active
cytotoxicity at 72 h, 10 µM [4]: 9.7%
inhibition at 10 µM (NIH3T3 [5]): 3.5%
Activity (Leishmania tropica [1]): inactive

SMILES: C[C@H]1CC[C@@H]2[C@@H]1C1=C(OC2(C)C)C2=C(C(=O)C1=O)[C@H]1[C@@H](CC[C@@H]1C)C(C)(C)O2
inhibition of growth at 10 µM (Leishmania tropica [1]): > 75%

Ki [2]: 510 nM
Activity [6]: Active
Activity [7]: Not Active
inhibition (INH) [8]: 104.3%
SMILES: COc1ccc2c(c1)OC[C@@H]1[C@H]2C2=C(OC1(C)C)C(=O)C1=C(OC(C)(C)[C@@H]3COc4cc(OC)ccc4[C@H]13)C2=O
Activity [3]: Not Active
cytotoxicity at 72 h, 10 µM [4]: 6.5%
inhibition at 10 µM (NIH3T3 [5]): 0%
Activity (Leishmania tropica [1]): inactive

SMILES: CC1(C)OC2=C(C(=O)C(=O)C3=C2OC(C)(C)[C@H]2COc4ccc(Br)cc4[C@@H]32)[C@H]2c3cc(Br)ccc3OC[C@H]21
Activity (Leishmania tropica [1]): inactive
